# According to ChEMBL document CHEMBL2331491, “Novel imidazophenoxazine-4-sulfonamides: their synthesis and evaluation as potential inhibitors of PDE4” (Bioorg Med Chem, 2013):
# Legend:
# [1] = molecular target: T1, 3',5'-cyclic-AMP phosphodiesterase 4B (Homo sapiens, UniProt Q07343); assay: Inhibition of PDE4B1 (unknown origin) expressed in sf9 cells using cAMP as substrate preincubated at 30 uM for 15 mins before substrate addition measured after 1 hr by luminescence assay
# How it was run: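 His-tagged PDE4B1 was expressed in baculovirus-infected Sf9 cells (lysed 48 h post infection) and purified on Ni-NTA. 10 ng of enzyme was preincubated 15 min with compound or DMSO vehicle, then given cAMP substrate for 1 h. The reaction was stopped and detection reagent added for 10 min in the dark before reading luminescence. % inhibition = (RLU vehicle − RLU inhibitor)/RLU vehicle × 100, at a single screening concentration.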
# [2] = molecular target: T1, 3',5'-cyclic-AMP phosphodiesterase 4B; assay: Inhibition of PDE4B1 (unknown origin) expressed in sf9 cells using cAMP as substrate preincubated for 15 mins before substrate addition measured after 1 hr by luminescence assay
# How it was run: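 Ni-NTA-purified His-tagged PDE4B1 from baculovirus-infected Sf9 cells was used at 10 ng per reaction. Enzyme was preincubated 15 min with compound (9 concentrations) or DMSO, then cAMP for 1 h. After stop solution and 10 min detection reagent in the dark, luminescence was read. % inhibition was taken versus vehicle RLU. IC50 came from nonlinear regression of the dose-response curve and is given as mean ± SD.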
# T1 sequence (Q07343 whole entry): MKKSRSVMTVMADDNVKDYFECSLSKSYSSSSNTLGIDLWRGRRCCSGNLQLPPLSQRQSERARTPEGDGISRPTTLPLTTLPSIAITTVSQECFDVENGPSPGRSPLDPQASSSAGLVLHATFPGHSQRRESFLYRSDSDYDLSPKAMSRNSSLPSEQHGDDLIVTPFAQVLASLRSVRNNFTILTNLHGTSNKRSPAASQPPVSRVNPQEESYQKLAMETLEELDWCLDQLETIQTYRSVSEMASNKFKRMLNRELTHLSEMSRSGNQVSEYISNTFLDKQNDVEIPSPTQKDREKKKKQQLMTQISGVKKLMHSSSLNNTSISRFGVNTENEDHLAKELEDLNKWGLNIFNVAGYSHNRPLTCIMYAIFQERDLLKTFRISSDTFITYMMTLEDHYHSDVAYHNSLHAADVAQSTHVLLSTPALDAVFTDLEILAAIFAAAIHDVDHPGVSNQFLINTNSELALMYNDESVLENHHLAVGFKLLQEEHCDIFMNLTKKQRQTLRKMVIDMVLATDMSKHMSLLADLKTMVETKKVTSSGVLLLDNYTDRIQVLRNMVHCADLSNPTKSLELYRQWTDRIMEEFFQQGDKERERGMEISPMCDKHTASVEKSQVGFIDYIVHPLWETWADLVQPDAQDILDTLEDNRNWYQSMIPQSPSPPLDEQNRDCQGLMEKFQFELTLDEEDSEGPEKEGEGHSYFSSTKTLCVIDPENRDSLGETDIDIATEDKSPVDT
Structure (SMILES),inhibition [1] [%],IC50 [2] [nM],inhibition [2]
NS(=O)(=O)c1cc2c3c(c1)nc(-c1c(Cl)cccc1Cl)n3-c1ccccc1O2,80.2,–,–
NS(=O)(=O)c1cc2c3c(c1)nc(-c1cccc(Br)c1)n3-c1ccccc1O2,89.7,1230,Dose-dependent effect
CCN(CC)c1ccc(-c2nc3cc(S(N)(=O)=O)cc4c3n2-c2ccccc2O4)c(O)c1,19.7,–,–
COc1cc(-c2nc3cc(S(N)(=O)=O)cc4c3n2-c2ccccc2O4)ccc1O,82.4,–,–
NS(=O)(=O)c1cc2c3c(c1)nc(-c1cccc(O)c1)n3-c1ccccc1O2,87.6,–,–
NS(=O)(=O)c1cc2c3c(c1)nc(-c1ccc(Cl)cc1)n3-c1ccccc1O2,80.3,–,–
NS(=O)(=O)c1cc2c3c(c1)nc(-c1ccccc1O)n3-c1ccccc1O2,89.3,3310,Dose-dependent effect
NS(=O)(=O)c1cc2c3c(c1)nc(-c1ccc(O)cc1)n3-c1ccccc1O2,88.8,–,–
NS(=O)(=O)c1cc2c3c(c1)nc(-c1ccccc1Br)n3-c1ccccc1O2,81,–,–

# Next, values leading:
inhibition [1] [%],IC50 [2] [nM],inhibition [2],Structure (SMILES)
66.8,–,–,NS(=O)(=O)c1cc2c3c(c1)nc(-c1cccc([N+](=O)[O-])c1)n3-c1ccccc1O2
76.3,–,–,NS(=O)(=O)c1cc2c3c(c1)nc(-c1ccccc1Cl)n3-c1ccccc1O2
79.7,–,–,NS(=O)(=O)c1cc2c3c(c1)nc(-c1ccccc1)n3-c1ccccc1O2
92.9,530,Dose-dependent effect,NS(=O)(=O)c1cc2c3c(c1)nc(-c1cc(Br)ccc1F)n3-c1ccccc1O2
66.5,–,–,COc1ccc(-c2nc3cc(S(N)(=O)=O)cc4c3n2-c2ccccc2O4)cc1
